# Results of several laboratories.
Structure (SMILES),target or system,assay,setting,endpoint,result
COc1ccc(-c2ccc(-c3ccc(C(=N)N)nc3)s2)cc1,786-0,cell growth or viability,,GI50,1.88 µM
CCN(O)N=Nc1ccc(S(=O)(=O)Nc2onc(C)c2C)cc1,,"DPPH scavenging, absorbance",120 µg/mL,inhibition,22.5%
COc1cc(C=Cc2cc(-c3ccccc3)nc(O)n2)ccc1O,,DPPH scavenging,12.5 µg/mL,inhibition,38.3%
Oc1ccc(Br)cc1C=NCCN1CCOCC1,,"DPPH scavenging, absorbance",80 µM,inhibition,17.4%
O=C1O[C@H]([C@@H](O)CO)C(O)=C1O,,DPPH scavenging,100 µg/mL,inhibition,81.3%
Cc1cccc(N(O)N=Nc2ccc(S(=O)(=O)Nc3cc(C)on3)cc2)c1,,"DPPH scavenging, absorbance",180 µg/mL,inhibition,34.7%
O=C(Nc1ccc2c(c1)OC(F)(F)O2)Nc1ccc(Cl)c(C(F)(F)F)c1,Salmonella,microbial growth,clinical isolate,MIC,> 100 µM
O=C1O[C@H]([C@@H](O)CO)C(O)=C1O,,"DPPH scavenging, absorbance",160 µM,inhibition,70.9%
COc1cc(C=Cc2cc(-c3ccc(N(C)C)cc3)nc(O)n2)ccc1O,,DPPH scavenging,100 µg/mL,inhibition,71.7%
Cn1nnc2c(C(N)=O)ncn2c1=O,MGC-803,cell growth or viability,,EC50,356 µM
COc1cc(C=CC(=O)CC(c2ccc([N+](=O)[O-])cc2)n2ccnc2)ccc1O (stereo not drawn),,DPPH scavenging,50 µg/mL,inhibition,61.4%
CCN(O)N=Nc1ccc(S(=O)(=O)Nc2nccs2)cc1,,"DPPH scavenging, absorbance",60 µg/mL,inhibition,9.02%
